Source: PMC4383763 (Journal of clinical pharmacology, 2013)

How the values were obtained:
[1] = Plasma propylene glycol concentration by GC-FID after APAP preparation; assay type: in vivo, human
In short: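 Crossover in volunteers given tablet or liquid APAP formulations (liquid contains 5% v/v PG), 15 mg/kg orally after a 1 h fast, on separate visits. Blood held refrigerated ≤24 h, then plasma separated by centrifugation and stored at -80 °C. PG was measured by GC-FID, first in 0–120 min samples from three subjects, then in all 30 min samples. LOD 5.0 mg/dL.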

[2] = assumed for the prediction, no reference given; cited from earlier work
CYP2E1 = settings: cited from earlier work
Cultured hepatocytes = settings: in the presence of PG; cited from earlier work
[3] = tested on: APAP-induced liver injury in mice; settings: cited from earlier work; for effect of drug vehicles on APAP-induced liver injury: mouse model
[4] = subjects who received 2 months of cimetidine; cited from earlier work

## CC(O)CO (stereo not drawn) [PG, propylene glycol]
[1]; 30-minute samples after liquid preparation
  maximum PG concentration in plasma: 9.1 mg/dL
[1]; following ingestion of the liquid preparation, limit of detection 5.0 mg/dL
  PG detected in 30-minute samples: 9 out of 15
[1]; solid group, limit of detection 5.0 mg/dL
  PG detected in samples: none
[2]
  volume of distribution of PG: 0.58 L/kg
CYP2E1
  type of CYP2E1 inhibition: competitive inhibitor
Cultured hepatocytes
  susceptibility of cultured hepatocytes to APAP-induced necrosis: less susceptible
[3]; mice pretreated with the substance
  hepatocellular damage following a toxic APAP dose: reduced hepatocellular damage
[3]
  effect of drug vehicles on APAP-induced liver injury: protective

## CN/C(=N/CCSCc1nc[nH]c1C)NC#N [cimetidine]
[4]
  urinary APAP-mercapturate following therapeutic APAP dosing: decreased

## CN(C)C=O [dimethylformamide]
[3]
  effect of drug vehicles on APAP-induced liver injury: protective

## C[S+](C)[O-] [dimethylsulfoxide]
[3]
  effect of drug vehicles on APAP-induced liver injury: protective

## CCO [ethanol]
[3]
  effect of drug vehicles on APAP-induced liver injury: protective
